≈ marks a conversion by molar mass, not a printed value. Calls of active or inactive are those of the source. The rule behind the calls is not given here.
Columns and labels:
Type in all cases: functional
Staphylococcus aureus [1] = assay: Antibacterial activity against Staphylococcus aureus assessed as growth inhibition measured at 50 ug/ml after 24 hrs by broth microdilution method
Acinetobacter baumannii [2] = assay: Antibacterial activity against Acinetobacter baumannii assessed as growth inhibition measured at 50 ug/ml after 24 hrs by broth microdilution method
[3] = test system: Stenotrophomonas maltophilia; assay: Antibacterial activity against Stenotrophomonas maltophilia assessed as growth inhibition measured after 24 hrs by broth microdilution method
In short: (§1)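 Broth microdilution per NCCLS. Bacteria were grown in Luria broth to exponential phase. Compounds were dissolved in DMSO (stock 5120 μg/ml), diluted in test medium and tested at two-fold dilutions from 1 to 128 μg/ml. MIC50 is the lowest concentration reducing OD to half that of the untreated control.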

Pseudomonas aeruginosa [4] = assay: Antibacterial activity against Pseudomonas aeruginosa assessed as growth inhibition measured at 50 ug/ml after 24 hrs by broth microdilution method
Escherichia coli [5] = assay: Antibacterial activity against Escherichia coli assessed as growth inhibition measured at 50 ug/ml after 24 hrs by broth microdilution method
Escherichia coli [6] = assay: Antibacterial activity against Escherichia coli assessed as growth inhibition measured after 24 hrs by broth microdilution method; in short: as §1
[7] = test system: Stenotrophomonas maltophilia; assay: Antibacterial activity against Stenotrophomonas maltophilia assessed as growth inhibition measured at 50 ug/ml after 24 hrs by broth microdilution method
Staphylococcus aureus [8] = assay: Antibacterial activity against Staphylococcus aureus assessed as growth inhibition measured after 24 hrs by broth microdilution method; in short: as §1
Acinetobacter baumannii [9] = assay: Antibacterial activity against Acinetobacter baumannii assessed as growth inhibition measured after 24 hrs by broth microdilution method; in short: as §1
Pseudomonas aeruginosa [10] = assay: Antibacterial activity against Pseudomonas aeruginosa assessed as growth inhibition measured after 24 hrs by broth microdilution method; in short: as §1

Row | Compound | MIC50 [3] | MIC50 (Escherichia coli [6]) | MIC50 (Staphylococcus aureus [8]) | MIC50 (Acinetobacter baumannii [9]) | MIC50 (Pseudomonas aeruginosa [10]) | inhibition (Staphylococcus aureus [1]) | inhibition at 50 µg/mL (Acinetobacter baumannii [2]) | inhibition at 50 µg/mL (Pseudomonas aeruginosa [4]) | inhibition at 50 µg/mL (Escherichia coli [5]) | inhibition at 50 µg/mL [7] | inhibition at 50 µg/mL (Staphylococcus aureus [1])
1 | O=C1O/C(=C\c2ccc(N3CCOCC3)c(F)c2)C(O)=C1c1ccc(F)cc1 | – | 15.6 µg/mL (≈ 40.5 µM) | – | – | – | inactive | 15.6% | 23.2% | 56.8% | 27.8% | –
2 | COC1=C(c2ccccc2)C(=O)OC1C(O)c1ccc(N2CCOCC2)c(F)c1 (centres undefined) | – | 36.5 µg/mL (≈ 91.3 µM) | – | – | – | inactive | 29.2% | 34.8% | 52.4% | 17.1% | –
3 | COC1=C(c2ccc(Cl)cc2)C(=O)O/C1=C\c1ccc(N2CCOCC2)c(F)c1 | – | 7.4 µg/mL (≈ 17.8 µM) | – | – | – | inactive | – | 45.3% | 70.7% | – | –
4 | COC1=C(c2ccc(Cl)cc2)C(=O)OC1C(O)c1ccc(N2CCOCC2)c(F)c1 (centres undefined) | – | 30.3 µg/mL (≈ 69.7 µM) | – | – | – | inactive | 22.1% | 31.7% | 61.8% | – | –
5 | COC1=C(c2ccccc2)C(=O)OC1C(O)c1ccccc1 (centres undefined) | – | 5.86 µg/mL (≈ 19.8 µM) | – | – | – | inactive | 25.9% | 53.2% | 61.7% | 18% | –
6 | COC1=C(c2ccccc2)C(=O)O/C1=C\c1ccc(N2CCOCC2)c(F)c1 | – | > 50 µg/mL | – | – | – | inactive | 10% | 17.6% | 45.4% | – | –
7 | COC1=C(c2ccc(F)cc2)C(=O)O/C1=C\c1ccc(N2CCOCC2)c(F)c1 | 20.6 µg/mL (≈ 51.7 µM) | > 50 µg/mL | – | – | – | inactive | 20.1% | 23.4% | 37.6% | 59.4% | –
8 | COC1=C(c2ccc(F)cc2)C(=O)OC1C(O)c1ccc(N2CCOCC2)c(F)c1 (centres undefined) | – | > 50 µg/mL | – | – | – | inactive | 22.8% | 35.2% | 42% | 31.9% | –

Now those with a lower MIC50 (Escherichia coli [6]), led by results:

Row | MIC50 [3] | MIC50 (Escherichia coli [6]) | MIC50 (Staphylococcus aureus [8]) | MIC50 (Acinetobacter baumannii [9]) | MIC50 (Pseudomonas aeruginosa [10]) | Compound | inhibition (Staphylococcus aureus [1]) | inhibition at 50 µg/mL (Acinetobacter baumannii [2]) | inhibition at 50 µg/mL (Pseudomonas aeruginosa [4]) | inhibition at 50 µg/mL (Escherichia coli [5]) | inhibition at 50 µg/mL [7] | inhibition at 50 µg/mL (Staphylococcus aureus [1])
9 | 11.8 µg/mL (≈ 24.8 µM) | 1.01 µg/mL (≈ 2.11 µM) | – | – | – | COC1=C(c2ccc(Br)cc2)C(=O)OC1C(O)c1ccc(N2CCOCC2)c(F)c1 (centres undefined) | inactive | 32.9% | 35.6% | 45.5% | – | –
10 | – | 3.91 µg/mL (≈ 14 µM) | – | – | – | COC1=C(c2ccccc2)C(=O)O/C1=C\c1ccccc1 | inactive | 18.2% | 45.4% | 60.2% | 19.7% | –
11 | – | 3.67 µg/mL (≈ 8.88 µM) | – | – | – | COC1=C(c2ccc(C)cc2)C(=O)OC1C(O)c1ccc(N2CCOCC2)c(F)c1 (centres undefined) | inactive | 4.9% | 31.8% | 58.3% | 1.1% | –
12 | < 0.25 µg/mL | < 0.25 µg/mL | < 0.25 µg/mL | < 0.25 µg/mL | < 0.25 µg/mL | C[C@H]1COc2c(N3CCN(C)CC3)c(F)cc3c(=O)c(C(=O)O)cn1c23.C[C@H]1COc2c(N3CCN(C)CC3)c(F)cc3c(=O)c(C(=O)O)cn1c23.O [LEVOFLOXACIN] | – | – | – | – | – | –
13 | – | 4.09 µg/mL (≈ 9.8 µM) | – | – | – | COC1=C(c2cccc(F)c2)C(=O)OC1C(O)c1ccc(N2CCOCC2)c(F)c1 (centres undefined) | inactive | 30.9% | 38.2% | 72% | 41.5% | –
14 | 12.8 µg/mL (≈ 48.4 µM) | 1.38 µg/mL (≈ 5.22 µM) | – | > 50 µg/mL | > 50 µg/mL | O=C1O/C(=C\c2ccccc2)C(O)=C1c1ccccc1 [PULVINONE] | – | – | – | – | – | 59.2%
